Screens: PubChem, several laboratories
Only some compounds are listed: those with a hit (about 3.1% of all), similar ones and a draw of the others.
PHOSPHO1 inh: blocks human PHOSPHO1 phosphatase activity; recombinant PHOSPHO1, absorbance phosphatase assay; hit rate 1.1% among 290,000; AID 1565; inhibition, % at 13.3 µM; in the data active = inhibition above about 60%
Target sequence (Q8TCT1 whole entry, looked up): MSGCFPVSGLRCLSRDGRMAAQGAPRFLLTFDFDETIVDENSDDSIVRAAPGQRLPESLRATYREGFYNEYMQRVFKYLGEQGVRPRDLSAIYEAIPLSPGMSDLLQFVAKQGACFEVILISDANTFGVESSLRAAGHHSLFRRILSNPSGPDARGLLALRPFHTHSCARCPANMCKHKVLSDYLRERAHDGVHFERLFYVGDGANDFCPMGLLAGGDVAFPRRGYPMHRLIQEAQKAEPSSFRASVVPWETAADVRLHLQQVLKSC
IMP-1 inhibitor: inhibitors of Pseudomonas aeruginosa IMP-1 metallo-beta-lactamase; purified IMP-1, nitrocefin hydrolysis, epi-absorbance fluorescence; inhibition, % at 5.6 µM; hit rate 0.45% among 290,000; AID 1556;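 active = inhibition above the mean plus 3 SD of all compounds in the same screening run, cut at about 4.5% in these data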
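System: purified IMP-1 / Input: IMP-1 dispensed at 0.2 nM / Medium: 50 mM HEPES pH 7.1, 50 µM ZnSO4, 0.05% Brij 35 / Timing: 15 min enzyme–compound preincubation, then 25 min nitrocefin reaction, 25 °C / Technique: plate fluorescence quenching by hydrolysis product, ex 480/em 530 nm / Repeats: singlicate testing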
HCV NS3 hel inh: HCV NS3 helicase inhibition; NS3 helicase DNA unwinding, Cy5 molecular beacon fluorescence; inhibition, % at 10.9 µM; hit rate 0.56% among 290,000; AID 1800;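 active = inhibition above the mean of all tested compounds plus 3 SD, set per campaign, cut at about 35% in these data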
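System: Hepatitis C virus NS3 helicase domain fragment enzyme | Reagent: Annealed dual-labelled DNA beacon duplex, ATP-started | Compound dosing: 10.9 µM single point, 0.8% DMSO | Incubation: 1 h reaction at 25 °C, ATP-initiated | Technique: Cy5 fluorescence | Evaluation: Percent inhibition from t60/t0 fluorescence ratio | Benchmarks: Low DMSO, high thioflavine S at 110 µM | Replication: Singlicate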
UBC9 SUMO inh: SUMOylation inhibition; P63279; inhibition, % at 35 µM; hit rate 0.36% among 290,000; HTRF SUMOylation assay, SAE1/SAE2 + UBC9, in vitro; in the data active = inhibition above about 50%, passing the limit was not always enough
Target sequence (P63279 whole entry, looked up): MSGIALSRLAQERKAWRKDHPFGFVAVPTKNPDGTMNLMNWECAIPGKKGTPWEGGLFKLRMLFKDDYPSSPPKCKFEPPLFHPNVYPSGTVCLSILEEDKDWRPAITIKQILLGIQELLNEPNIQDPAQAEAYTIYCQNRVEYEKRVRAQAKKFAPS
HCV core dimer: blocks dimerization of HCV core protein; TR-FRET GST/Flag-core106 dimerization, 1536-well; inhibition, % at 5 µM; hit rate 0.33% among 300,000; AID 1899;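 active = inhibition above the mean of all tested compounds plus 3 SD, set per screening campaign, cut at about 45% in these data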
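test system = GST/Flag-tagged HCV core106 proteins | probe or stimulus = Eu donor and XL665 acceptor anti-tag antibodies | times = compound-protein-antibody incubation 4 h at 22.5 °C | signal = TR-FRET, excitation 340 nm, emission 617 and 671 nm | measure = percent inhibition of core106 dimerization signal | controls = wells lacking GST-core106 and wells with excess unlabelled core106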
VIM-2 inhibitor: inhibitors of Pseudomonas aeruginosa VIM-2 metallo-beta-lactamase. purified VIM-2, nitrocefin hydrolysis, epi-absorbance fluorescence. inhibition, % at 5.6 µM. hit rate 0.89% among 290,000. AID 1527;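 active = inhibition above the mean of all tested compounds plus 3 SD, cutoff set per screening run, cut at about 7.5% in these data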;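 note: red hydrolysis product quenches plate fluorescence so inhibitors raise well fluorescence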
Large screens that a line does not name were inactive.

S=c1[nH]nc(CSc2nc3ccccc3s2)o1	PHOSPHO1 inh 105.3
COc1cc(/C=C2\SC(=O)N(c3ccc(Cl)cc3)C2=O)cc([N+](=O)[O-])c1O	UBC9 SUMO inh 95.4 (no result: HCV core dimer)
CCNC(=S)NNC(=O)c1ccc(OC(F)F)cc1	PHOSPHO1 inh 73.3
COc1ccc(NC(=O)CCC(=O)Nc2nnc(C(F)(F)F)s2)c(OC)c1	IMP-1 inhibitor 4.9
CCC(Sc1ccc2nnc(-c3ccc(OC)c(OC)c3)n2n1)C(=O)O (stereo unspecified)	PHOSPHO1 inh 60
COc1ccc(N/C=C/c2nc(SC)nnc2C)cc1	VIM-2 inhibitor 7.8
CN1CCc2c(n(CC(O)CN3CCN(CCO)CC3)c3ccccc23)C1=O (stereo unspecified)	none
Cc1csc(NC(=O)c2ccc(S(=O)(=O)N(C)c3ccccc3)cc2)n1	PHOSPHO1 inh 86
CC(C)c1nnc(SCC(=O)NCCC2=CCCCC2)n1N	PHOSPHO1 inh 92.2
Cc1ccccc1Nc1nnc(SCC(=O)NC(=O)NCc2ccco2)s1	PHOSPHO1 inh 82
CNc1ccccc(C(=O)/C=C/c2ccccc2OC)c1=O	none
COc1cc2[nH]c(=O)n(CCC(=O)N3CCC(N4CCCCC4)CC3)c(=O)c2cc1OC	VIM-2 inhibitor 7.8
COC(=O)c1c(N)n(-c2ccc(N3CCOCC3)cc2)c2nc3ccccc3nc12	UBC9 SUMO inh 52 (no result: IMP-1 inhibitor, HCV NS3 hel inh, HCV core dimer, VIM-2 inhibitor)
COc1cccc(C2Nc3c(F)cc(Br)cc3C3C=CCC32)c1OC (stereo unspecified)	none
CCCc1nnc(NC(=O)C2CCN(C(=O)C3CC(=O)N(c4ccc(C)cc4)C3)CC2)s1 (stereo unspecified)	none
C=CCOC(=O)C1=C(C)NC(=O)NC1c1cc2c(cc1Br)OCO2 (stereo unspecified)	none
O=C(O)C1C2C=CC(C2)C1C(=O)Nc1ccc2c(c1)OCCO2 (stereo unspecified)	none
COC(=O)C1CCC(=S)N1C(=O)c1ccccc1 (stereo unspecified)	IMP-1 inhibitor 19.6
COc1cccc(/C=N/Nc2ncnc3c2[nH]c2ccc(C)cc23)c1OC	HCV core dimer 49
CCc1nnc(NC(=O)CSc2nnc(-c3ccccc3NC(=O)c3ccccc3)o2)s1	PHOSPHO1 inh 68.0
CC(=O)OCCCN1C(=O)c2cccc3cc(Br)cc(c23)C1=O	VIM-2 inhibitor 12
O=c1ccc2c([nH]1)CCCCCCCCCC2	none
CCOc1ccc2nc(NC(=S)NCc3ccccc3)sc2c1	PHOSPHO1 inh 72
COC(=O)c1cc(S(=O)(=O)NCc2ccc3c(c2)OCO3)c[nH]1	none
Cc1cc(-c2ccccc2)c2c(=O)n(-c3ccccc3)[nH]c2n1	none
COc1ccc(C(=O)NC2CCCCCCC2)cc1OC	none (no result: PHOSPHO1 inh, IMP-1 inhibitor, HCV NS3 hel inh, UBC9 SUMO inh, VIM-2 inhibitor)
COc1ccc(Cc2nc3ccc(C(=O)N4C[C@@H](C)O[C@@H](C)C4)cc3o2)cc1OC	PHOSPHO1 inh 64 (no result: UBC9 SUMO inh)
Cc1cccc(COc2ccc(/C=N/NC(=O)c3nnn(-c4nonc4N)c3COc3ccc(F)cc3)cc2)c1	none
N#CC1=C(N)Oc2c(oc(CO)cc2=O)C1c1ccsc1 (stereo unspecified)	none
Cc1cccc(/C=N/n2c(C)nc3ccccc3c2=O)c1	none
O=C(/C=C/c1ccco1)NC(=S)Nc1cccc(-c2nc3ccccc3s2)c1	HCV core dimer 52 (no result: PHOSPHO1 inh, UBC9 SUMO inh)
OCCN1CCN(c2nc(-c3ccccc3O)nc3ccccc23)CC1	VIM-2 inhibitor 11
COc1ccc(-c2cc(C(=O)O)c3c(C)nn(-c4ccccn4)c3n2)cc1	none
COc1ccc(CCC(=O)Nc2nnc(C(F)(F)F)s2)cc1	IMP-1 inhibitor 8.7
CCOc1ccc(/C=C2/SC(=S)N(C(C(=O)O)c3ccccc3)C2=O)cc1OCC (stereo unspecified)	none (no result: HCV core dimer)
Nc1nnc(COc2ccc(Br)cc2Br)s1	none
Cc1ccc(NCc2nc3ccccc3n2C)cc1	none
O=C(Cn1ccc2ccccc2c1=O)NCC(=O)N1CCCCC1	none
COc1cc2cc3c(N)c(C(=O)NCc4ccco4)sc3nc2cc1OC	PHOSPHO1 inh 72
Cc1nn(C)cc1-c1n[nH]c(=S)n1-c1ccc(F)cc1	none
COc1cc(Br)c(CNc2cc(C)ccc2C)cc1OC	IMP-1 inhibitor 4.7 (no result: PHOSPHO1 inh)
O=S1(=O)N=C(SCCO)c2ccccc21	PHOSPHO1 inh 92
CC(C)C(NC(=O)COc1ccc2ccccc2c1)C(=O)N/N=C/C=C/c1ccccc1 (stereo unspecified)	PHOSPHO1 inh 93
CCN(CC)S(=O)(=O)c1ccc(C(=O)NCC(c2ccc(OC)cc2)N2CCOCC2)cc1 (stereo unspecified)	none
CC(C)(C)OC(=O)N1CCN(c2ccc([N+](=O)[O-])cc2)CC1	none
Cc1csc(NC(=O)CCCSc2nc3ccccc3s2)n1	none
O=[N+]([O-])c1ccccc1N/N=C1\CC2CC=CC12 (stereo unspecified)	none
NC(=O)c1ccc(-n2nnnc2SCC(=O)c2ccc(O)c(O)c2)cc1	VIM-2 inhibitor 11.0
O=C(Nc1cc2c3c(c1)CC(=O)N3CCC2)c1ccc(Cl)cc1	none (no result: PHOSPHO1 inh, IMP-1 inhibitor, HCV NS3 hel inh, UBC9 SUMO inh, VIM-2 inhibitor)
Cc1ccccc1C(=O)N1CCN=C1SCc1ccc([N+](=O)[O-])cc1	PHOSPHO1 inh 68.5
Cc1cnc(CN(C)C(=O)CC2C(=O)NCCN2CCCc2ccccc2)[nH]1 (stereo unspecified)	none
COc1ccc(C(C)(C)C)cc1NC(=O)c1cccc(S(=O)(=O)N2CCN(C(C)=O)CC2)c1	none
O=C(N/N=C/c1cccc(Cl)c1)C(c1ccncc1)N1CCOCC1 (stereo unspecified)	none
O=C(NCc1cccnc1)C1c2ccccc2C(=O)N1Cc1ccco1 (stereo unspecified)	IMP-1 inhibitor 4.6
CCOCCCNC(=O)c1ccc(Cn2c(=S)[nH]c3c([nH]c4ccc(OC)cc43)c2=O)cc1	none
Cc1ccc(/C=C2/SC(=S)N(CC(=O)Nc3ncc(Cc4ccc(C)cc4)s3)C2=O)cc1	HCV core dimer 69.9
O=C(Cn1c2ccccc2c(=O)c2ccccc21)N/N=C/c1cc([N+](=O)[O-])ccc1N1CCCCCC1	HCV core dimer 65 (no result: UBC9 SUMO inh)
CN1CCN(C(=S)C(=O)Nc2ccc(Br)cc2)CC1	none
CCOC(=O)c1cc(S(=O)(=O)NCc2ccc3c(c2)OCO3)cn1C	PHOSPHO1 inh 62
CCOC(=O)NN=C1CN(S(=O)(=O)c2ccc(C)cc2)C1	none
O=C(CC1S/C(=N/N=C/C=C/c2ccccc2)NC1=O)Nc1ccc(Cl)c(Cl)c1 (stereo unspecified)	UBC9 SUMO inh 68
Cc1cc(O)ccc1Nc1nc2ccccc2nc1Nc1ccc(O)cc1C	PHOSPHO1 inh 97
COc1ccccc1OCCC(=O)OCC(=O)c1[nH]c(C)c(C(C)=O)c1C	none
